Rows were chosen to be rich in hits. Some 2% of all compounds tested hit in one or more screens of this group.
Neddyl block – inhibitors of cullin neddylation, primary screen, biochemical, TR-FRET, uHTS, NAE and Ubc12; calls only at 25 µM; NEDD8-conjugating enzyme Ubc12 (Homo sapiens) + NEDD8-activating enzyme E1 regulatory …; 360,000 compounds, 0.58% hits; in the data active means inhibition above about 36%
Target sequence (P61081 whole entry, looked up): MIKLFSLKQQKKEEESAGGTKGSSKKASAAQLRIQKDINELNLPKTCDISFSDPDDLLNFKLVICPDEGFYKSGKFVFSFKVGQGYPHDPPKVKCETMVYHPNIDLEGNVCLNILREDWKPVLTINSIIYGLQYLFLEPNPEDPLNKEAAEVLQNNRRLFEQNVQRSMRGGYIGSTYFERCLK
Target sequence (Q13564 whole entry, looked up): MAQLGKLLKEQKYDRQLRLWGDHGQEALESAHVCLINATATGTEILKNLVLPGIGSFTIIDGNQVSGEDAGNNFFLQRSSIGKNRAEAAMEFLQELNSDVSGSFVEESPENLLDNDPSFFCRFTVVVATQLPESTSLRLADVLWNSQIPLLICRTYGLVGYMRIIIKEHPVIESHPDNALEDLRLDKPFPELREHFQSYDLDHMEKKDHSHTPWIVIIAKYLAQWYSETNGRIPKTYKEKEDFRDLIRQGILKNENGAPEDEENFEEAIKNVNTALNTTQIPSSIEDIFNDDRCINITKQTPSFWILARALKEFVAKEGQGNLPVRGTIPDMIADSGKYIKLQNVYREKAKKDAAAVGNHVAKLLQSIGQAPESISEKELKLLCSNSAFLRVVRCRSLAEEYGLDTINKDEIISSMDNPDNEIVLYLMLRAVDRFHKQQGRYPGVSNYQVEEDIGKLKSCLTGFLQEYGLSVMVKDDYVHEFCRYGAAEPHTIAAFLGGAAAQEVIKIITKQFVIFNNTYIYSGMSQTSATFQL
NR2E3 ag-1 – inhibitors of NR2E3-RetCOR corepressor binding, primary screen, NR2E3 agonist project, biochemical, TR-FRET, GST-NR2E3, biotin-RetCOR | 1536-well | inhibition of corepressor binding, % at 4.78 µM | Photoreceptor-specific nuclear receptor (Homo sapiens), Q9Y5X4 | 320,000 compounds, 0.12% hits;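 active means percent inhibition above the cutoff of mean plus 3 SD of all tested compounds, set per screening campaign, cut at about 20% in these data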;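 further: 0% = DMSO wells and 100% = biotin wells as full block of FRET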
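system = GST-tagged NR2E3 plus biotinylated RetCOR corepressor | input = 1.35 nM GST-NR2E3 | also added = 7 nM biotin-RetCOR | schedule = 5 h incubation at 4 °C | measured by = TR-FRET with europium anti-GST and streptavidin-D2, 340 nm excitation | read-out = percent loss of FRET ratio relative to control wells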
Rev-erbA mod – modulators of Rev-erb alpha DNA binding, primary screen, biochemical, FITC-DNA, fluorescence polarization, uHTS; activity, % at 10 µM; Rev-erbα–FITC-DNA binding, 90 min; 370,000 compounds, 0.79% hits; Nuclear receptor subfamily 1 group D member 1 (Homo sapiens), P20393;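 active means activity above about 14%, limit read from the data; passing the limit was not always enough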;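 further: 0% = DMSO wells with 35 nM protein and 100% = DMSO wells with 750 nM protein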
NR2E3 ag-2 – NR2E3 agonists in two-hybrid cells, primary screen, cell-based, luminescence, CHO-S, Gal4-NCOR/VP16-NR2E3; inhibition of corepressor binding, % at 3.98 µM; Photoreceptor-specific nuclear receptor (Homo sapiens), Q9Y5X4; luciferase; 360,000 compounds, 0.35% hits; AID 602229, 2012;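 active means inhibition above the mean of all tested compounds plus 3 SD, cut at about 70% in these data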;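 further: 0% = DMSO with NR2E3 transfected cells and 100% = cells lacking NR2E3 construct; higher means lower luciferase signal from less NR2E3 corepressor binding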
PG9 binder – binders of HIV-1 gp120 antibody PG9, primary screen, biochemical, TR-FRET. HIV-1 gp120 / PG9 antibody interaction. TR-FRET gp120-PG9 antibody binding. inhibition, % at 6.7 µM. 360,000 compounds, 0.43% hits. AID 624416, 2012; in the data active means inhibition above about 8.5%
Rev-erbA confirm – modulators of Rev-erb alpha DNA binding, confirmation, biochemical, FITC-DNA, fluorescence polarization, single point; 90 min; activation, % at 25 µM; shares compounds with Rev-erbA mod; 3,000 compounds, 61% hits;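 active means activation at or above a set limit, or at least 3 SD above the negative control mean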;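 further: 0% = 35 nM protein with DMSO and 100% = 750 nM protein high control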
RORg DNA counter – modulation of RORgamma DNA binding, dose response, counter-screen for Rev-erb alpha modulator project, biochemical, fluorescence polarization, FITC-DNA; shares compounds with Rev-erbA mod; purified RORgamma protein-FITC-DNA binding; IC50, µM; 910 compounds, 8% hits; AID 1259320, 2017;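 active means Compounds whose fitted half-maximal concentration for disrupting protein-DNA binding is below 10 micromolar; the record names Rev-erb in its text, so the target is in doubt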
Starred values were filed as active, the others as inactive; i = inactive; · = no result given; ! = not active in a repeat.

SMILES	Neddyl block	NR2E3 ag-1	Rev-erbA mod	NR2E3 ag-2	PG9 binder	Rev-erbA confirm	others
COc1ccccc1Oc1ccc2c(c1)C(=O)N(c1ccccc1)C2=O	i	-2.5	67.2*	-25.6	1.0	47.9*	RORg DNA counter=>40
COc1ccc(-c2oc(=O)c3cc(OC)c(OC)cc3c2C#C[C@]2(O)CC[C@H]3[C@@H]4CCc5cc(OC)ccc5[C@H]4CC[C@@]32C)cc1	i	·	29.6*	-8.0	-0.5	3.2
CCCCn1c(SCC(=O)Nc2cc(C)on2)nc2ccsc2c1=O	i	0.6	45.1*	8.2	-3.2	27.1*
O=C(Cc1cc(=O)[nH][nH]1)N/N=C/c1ccccc1C(F)(F)F	·	·	-0.8	·	·	·
NC(=O)c1cc[n+](CC2=C(C(=O)O)N3C(=O)[C@H](NC(=O)C(c4ccccc4)S(=O)(=O)[O-])C3SC2)cc1 (stereo not given in full)	·	·	2.8	·	·	·
COc1ccc(C(C(=O)NC2CCCC2)n2c(CSCCOc3ccccc3)nc3ccccc32)cc1 (stereo not given)	i	·	-0.2	·	0.8	·
CCOC(=O)/C(C#N)=C/c1cc(C)n(-c2ccccc2)c1C	i	2.6	3.6	6.6	0.1	·
COC(=O)c1c(NC(=O)c2ccccc2)sc(C(=O)c2ccccc2)c1C	i	2.3	27.3*	5.8	1.1	0.4
CCn1c(C)cc(C(=O)CN2C(=O)c3ccccc3S2(=O)=O)c1C	i	0.8	1.8	35.5	0.1	·
CO/N=C(\C(=O)N[C@H]1C(=O)N2C(C(=O)OCOC(=O)C(C)(C)C)=C(/C=C\c3scnc3C)CSC12)c1csc(N)n1 (stereo not given in full)	·	·	-10.6	·	·	·
Cc1c(NC(=O)C2CCCN(S(=O)(=O)c3cnc[nH]3)C2)c(=O)n(-c2ccccc2)n1C (stereo not given)	i	1.9	1.7	-9.1	-1.4	·
CN(C)c1ccc(C=C2C=C(c3ccccc3)OC2=O)cc1	i	·	31.9*	-18.9	-2.4	0.5
COC(=O)[C@]12C[C@H](CC(=O)N3CCC(c4ccccc4)CC3)C(=O)N(Cc3ccc4c(c3)OCO4)C1=C[C@H](C(C)(C)C)O[C@@H]2C	·	·	3.9	·	-0.9	·
Cc1c(NC(=O)C2CCCN(S(=O)(=O)c3c(C(C)C)cc(C(C)C)cc3C(C)C)C2)c(=O)n(-c2ccccc2)n1C (stereo not given)	·	·	28.5*	·	·	24.5*
O=C(Nc1ccc(C(F)(F)F)cc1)c1cc(-c2cccnc2)nc2ccc(Br)cc12	i	7.9	33.9*	19.9	0.1	21.6*
Cc1[nH]n(C(N)=S)c(=O)c1N=Nc1cc(-c2ccc(Br)cc2)[nH]n1	i	0.7	14.0*	-3.0	1.1	11.6
CC1CCN(C(=O)COC(=O)c2ccc3c(c2)C(=O)N(Cc2ccco2)C3=O)CC1	i	·	2.3	-28.6	0.8	·
CC1(C(=O)NS(=O)(=O)c2cccc(Cl)c2)CCN1C(=O)CC1CCCCC1 (stereo not given)	i	·	16.4*	-16.5	-1.8	3.5
CCOC(=O)c1sc(NC(=O)c2cc(-c3ccc(C)cc3)nc3ccccc23)c(C#N)c1C	i	-0.1	0.1	9.2	1.9	·
Cc1ccc2[nH]cc(/C=C/c3cc[n+](C)cc3)c2c1	i	·	232.2*	-36.9	-21.3	142.0*	RORg DNA counter=>40
COc1ccc(CCN2CCC(Nc3nc4ccccc4n3Cc3ccc(F)cc3)CC2)cc1	i	0.3	-7.0	-8.8	0.9	·
CC(C)Oc1cc(F)ccc1-c1cc(C(=O)Nc2cccc(C(F)(F)F)c2)[nH]n1	i	·	5.5	-2.3	-0.4	·
CC(C)C[C@H]1COc2cc(NCc3ccc(Cl)c(Cl)c3)ccc2S(=O)(=O)N1	·	·	16.9*	·	5.8	6.3
CC1(C(=O)NS(=O)(=O)c2cccc(Cl)c2)CCN1C(=O)CC1CC1 (stereo not given)	i	·	-3.4	4.4	0.3	·
CCOc1ccccc1NC(=O)c1cnc2n(c1=O)CCS2	i	-0.4	45.9*	-7.7	0.2	37.9*	RORg DNA counter=>40
SMILES	Neddyl block	NR2E3 ag-1	Rev-erbA mod	NR2E3 ag-2	PG9 binder	Rev-erbA confirm	others
COc1ccc(S(=O)(=O)N2CCCCCC2)cc1C(=O)Nc1ccc(C)cn1	i	5.2	100.5*	-11.8	-0.2	29.8*	RORg DNA counter=0.787*
CC(=O)Nc1ccc(S(=O)(=O)Nc2ccn(Cc3ccccc3Cl)n2)cc1	i	·	14.7*	-7.2	-1.7	-3.2
CC1(Cc2ccccc2Cl)C(=O)Nc2ccc(OC(F)(F)F)cc21 (stereo not given)	i	·	35.5*	-17.7	-0.1	45.0*	RORg DNA counter=>40
CC(=O)c1cc2c(cc1NC(=O)c1ccc(C)cc1)OCCO2	·	2.1	27.6*	-28.5	7.9	3.1
CCC(C)Sc1ccc(-c2nc3cc(C)ccn3c2NC2CCCCC2)cc1 (stereo not given)	·	·	20.3*!	-16.5	5.7	19.1*
Nc1c2c(nc3ccn(-c4ccccc4)c(=O)c13)CCCCC2	i	-0.3	-7.8	-30.3	0.4	·
Cc1ccc(-c2c(C#N)c(N)nc3c2CCCCC3)cc1	i	-0.4	31.2*	-14.7	0.2	19.8*
NC(=O)c1ncn([C@@H]2O[C@H](C(=O)Nc3ccc(C(=O)N4CCCCC4)cc3)[C@@H](O)[C@H]2O)n1	·	·	9.4	·	-1.9	·
O=C(C1CCC(Cn2c(=S)[nH]c3ccccc3c2=O)CC1)N1CCN(c2ccccc2)CC1 (stereo not given)	i	2.4	4.8	-15.6	-2.2	·
O=c1[nH]cnc2nn(-c3ccccc3)nc12	·	2.0	4.6	-58.4	-0.6	·
CCCCCCSc1ccc(-c2nc3cc(C)ccn3c2NC2CCCCC2)cc1	·	·	19.9*!	-26.5	2.4	-2.3
Cc1ccc(-c2cc(-c3ccc(C)o3)nc(N)c2C#N)cc1	i	4.2	1.6	5.7	1.0	·
COCCn1c(=NC(=O)c2ccco2)sc2cc(C(=O)OC)ccc21	i	1.0	42.1*	16.0	-1.6	37.8*	RORg DNA counter=>40
CN(C)c1ccc(/C=C/c2cc[n+]([O-])cc2)cc1	·	-8.7	·	·	·	·
O=C(c1ccccc1)c1nn(-c2ccc(Cl)cc2)cc1C(=O)c1cc2ccccc2oc1=O	i	4.1	33.9*	-13.1	-1.5	-8.1
COc1ccc(NC(=O)c2cc(-c3ccc4c(c3)OCO4)on2)cc1	i	-4.3	33.2*	-41.0	-1.8	1.2
CC(=O)c1cc(-c2ccccc2)n(CC(=O)NCc2ccc(Cl)cc2)c1C	·	·	23.8*	·	·	15.5*

Screening results from PubChem.
